The results in this text go back to ChEMBL document CHEMBL5634197, “Structural Evaluations of a Selective Human STINGA230 Agonist and Its Use in Macrophage Immunotherapies” (ACS Med Chem Lett, 2024).

pEC50: −log10 of the molar value. The source made the active and inactive calls. The calls are words filed in the database; no cut-off is given here.

Experiment [1] in a line: Agonist activity at N-terminal his/SUMO tagged STING A230 in human THP-1 cells transfected with ISRE reporter assessed as increase in cGAMP-induced ISRE activation incubated for 48 hrs by luminescence based analysis. In kind it is cell-based. As to conditions: for pEC50: Homo sapiens, THP-1, 48 h, read-out: EC50; for EC50: thp-1.
Experiment [2] has as its system THP-1. Briefly: Upregulation of MX1 expression in human THP-1 cells at 50 uM measured after 6 hrs by RT-qPCR analysis. The format is functional, cell-based. The method in brief:
(§1)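 THP-1 cells, which carry homozygous STING HAQ, were treated for 6 h with vehicle or the agonist at 50 μM. Cells were then harvested, and MX1 and OAS1 expression was measured by RT-qPCR.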
In general terms: In qPCR the cycle at which signal appears reflects the starting amount.

The subject of experiment [3] is THP-1. Briefly: Upregulation of OAS1 expression in human THP-1 cells at 50 uM measured after 6 hrs by RT-qPCR analysis. The format is functional, cell-based. In a few lines:
as §1

Experiment [4] concerns Macrophage. Briefly: Upregulation of MX1 expression in human Primary macrophage measured after 6 hrs by RT-qPCR analysis. The format is functional, cell-based. In a few lines:
(§2)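 CD14+ monocytes from 3 healthy donors with STING G230 alleles were differentiated into macrophages with M-CSF. Cells were transduced with FG12-EF1p-EGFRt-p2A-STINGA230 lentivirus, mock-transduced or left untransduced. Three days after transduction they were stimulated for 6 h with DMSO vehicle or the agonist, and MX1 and IRF7 expression was measured by RT-qPCR.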

Experiment [5] concerns Macrophage. Briefly: Upregulation of IRF7 expression in human Primary macrophage measured after 6 hrs by RT-qPCR analysis. In kind it is functional, cell-based. In a few lines: as §2
Experiment [6] in a line: Upregulation of MX1 expression in human Primary macrophage transduced with lentivirus FG12-EFlp-EGFRt-p2A-STING A230 assessed as fold change measured after 6 hrs by RT-qPCR analysis. The format is functional. In a few lines:
as §2

Experiment [7] is described as follows: Upregulation of IRF7 expression in human Primary macrophage transduced with lentivirus FG12-EFlp-EGFRt-p2A-STING A230 assessed as fold change measured after 6 hrs by RT-qPCR analysis. The format is functional. In a few lines:
as §2

Another experiment concerns PBMC. The experiment is described as follows: Induction of MX1 gene expression in human PBMC cells harbouring STING A230 allele at 50 uM measured after 6 hrs by RT-qPCR analysis. The format is functional, cell-based. In a few lines:
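Primary PBMCs from 15 independent healthy donors were exposed to 50 μM agonist for 6 h. The 2′,3′-cGAMP comparator was given at 1 μg/mL. Cells were then harvested, and MX1 expression was measured by RT-qPCR. Values come from the donor carrying the STINGA230 allele.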

On to `CCOC(=O)CSc1nnc2c3c(C)c(C)sc3ncn12`, for which the pEC50 – broadly, the negative decadic logarithm of the EC50, by convention in mol/L – in experiment [1] is 5.06.

Take `COC(=O)CSc1nnc2c3c(C)c(C)sc3ccn12`: in experiment [1], the EC50 entry is “Not Active”.

`COC(=O)CSc1nnc2c3cc(OC)c(OC)cc3ncn12`: the EC50 entry in experiment [1] is “Not Active”.

Consider `Cc1sc2ncn3c(SC4CCOC4=O)nnc3c2c1C` (configuration not stated), for which the EC50 result in experiment [1] was “Not Active”.

Take `COC(=O)CSc1nnc2c3ccsc3ncn12`: the EC50 entry in experiment [1] is “Not Active”.

`COC(=O)CNC(=O)n1cnc2sc(C)c(C)c2c1=O`: in experiment [1], the EC50 result is on record as “Not Active”.

On to `CCc1cc2c(ncn3c(SCC(=O)OC)nnc23)s1`, for which, in experiment [1], the pEC50 is 5.16.

Take `COC(=O)CSc1nnc2c3c(C)c(C)oc3ncn12`: in experiment [1], the EC50 result is “Not Active”.

For the compound `COCc1c(C)sc2ncn3c(SCC(=O)OC)nnc3c12`, in experiment [1], the EC50 result is given as “Not Active”.

In the case of `COC(=O)CCc1nnc2c3c(C)c(C)sc3ncn12`, in experiment [1], the EC50 result was “Not Active”.

In the case of `Cc1sc2ncn3c(SCC(=O)OC(C)(C)C)nnc3c2c1C`, the EC50 result in experiment [1] is listed as “Not Active”.

Consider `COC(=O)CSc1ncc2c3c(C)c(C)sc3ncn12`, for which, in experiment [1], the EC50 result was “Not Active”.

For `COC(=O)CSc1nnc2c3c(C)c(C)sc3nc(C)n12`, the EC50 result in experiment [1] is “Not Active”.

`Cc1sc2ncn3c(Sc4nnn[nH]4)nnc3c2c1C`: in experiment [1], the EC50 entry is “Not Active”.

As to `COC(=O)CSc1nnc2c3c4c(sc3ncn12)CCC4`, the negative logarithm of the EC50 (pEC50) in experiment [1] is 5.14.

Consider `COC(=O)CSc1nnc2c3c(C)c(Br)sc3ncn12`, for which the pEC50 in experiment [1] was 4.94.

With `Cc1sc2ncn3c(SCC(=O)OC(C)C)nnc3c2c1C`, the pEC50 in experiment [1] is 4.87.

Take `COC(=O)CSc1nnc2c3c(C)c(C)sc3ncn12`: in experiment [1], the pEC50 is 5.24. The outcome with THP-1 [2], in the experiment with THP-1 [3] and in the experiment with PBMC was Active. For the same compound, the outcome in the experiment with Macrophage [4] and in the experiment on Macrophage [5] was inactive. Also, the “fold change (FC)” value in experiment [6] is recorded as 10; in experiment [7] it was 5.

On to `COC(=O)CSc1nnc2c3c(C)c(C)n(C)c3ncn12`, for which, in experiment [1], the EC50 entry is “Not Active”.

As for `COCc1sc2ncn3c(SCC(=O)OC)nnc3c2c1C`, in experiment [1], the pEC50 is 4.63.

In the case of `COC(=O)COc1nnc2c3c(C)c(C)sc3ncn12`, the EC50 result in experiment [1] is listed as “Not Active”.

As for `COC(=O)C[S+]([O-])c1nnc2c3c(C)c(C)sc3ncn12` (configuration not stated), the EC50 result in experiment [1] is “Not Active”.

Take `COC(=O)CSc1nnc2c3c4c(sc3ncn12)CCCC4`: the EC50 result in experiment [1] is on record as “Not Active”.

On to `COC(=O)Cc1nnc2c3c(C)c(C)sc3ncn12`, for which the EC50 result in experiment [1] is on record as “Not Active”.

Take `COC(=O)CCSc1nnc2c3c(C)c(C)sc3ncn12`: in experiment [1], the EC50 entry is recorded as “Not Active”.
